The source of these data is ChEMBL document CHEMBL3813686, “Biologically Active Acetylenic Amino Alcohol and N-Hydroxylated 1,2,3,4-Tetrahydro-β-carboline Constituents of the New Zealand Ascidian Pseudodistoma opacum” (J Nat Prod, 2016).

Assay [1] deals with Mycobacterium tuberculosis. Description: Antibacterial activity against Mycobacterium tuberculosis BSG001 incubated overnight by microbroth-dilution method. It is filed as functional. An outline of the steps:
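M. tuberculosis H37Rv carrying a bacterial luciferase vector, grown 2 weeks at 37 °C (100 rpm) in Middlebrook 7H9 with ADC and glycerol. Assay medium was 7H9 without Tween or kanamycin. Compounds in DMSO were tested in doubling dilutions from 64 to 1 μg/mL, with untreated and DMSO controls, incubated overnight at 37 °C. Triplicate wells per concentration; three separate experiments.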

In assay [2] the test system is Escherichia coli. Description: Bactericidal activity against Escherichia coli ATCC 25922 incubated overnight by microbroth-dilution method. It is filed as functional. An outline of the steps:
(§1)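 Broth from the MIC wells (standard microbroth dilution, ~5 × 10^5 cfu/mL in Mueller Hinton broth) was transferred into fresh medium and incubated overnight at 37 °C, then scored for growth. Cell dilutions were also plated. MBC was taken as a reduction of at least 3 logs from the initial inoculum.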

Assay [3] has as its system Escherichia coli. Description: Antibacterial activity against Escherichia coli ATCC 25922 incubated overnight by microbroth-dilution method. It is filed as functional. An outline of the steps: (§2)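 Mueller Hinton broth cultures were grown overnight at 37 °C with shaking at 200 rpm. Inoculum was adjusted to approximately 5 × 10^5 cfu/mL final, confirmed by retrospective plating. Compounds were dissolved in DMSO and tested in doubling dilutions, with untreated and DMSO controls. Plates were incubated overnight at 37 °C. Each concentration was run in triplicate on three separate occasions.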

Assay [4] relates to Staphylococcus aureus. Put plainly: Bactericidal activity against Staphylococcus aureus XEN36 incubated overnight by microbroth-dilution method. It is filed as functional. An outline of the steps: as §1
The test system of assay [5] is Staphylococcus aureus. Put plainly: Antibacterial activity against Staphylococcus aureus XEN36 incubated overnight by microbroth-dilution method. Format: functional. An outline of the steps: as §2
The test system of assay [6] is Mycobacterium tuberculosis. Put plainly: Bactericidal activity against Mycobacterium tuberculosis BSG001 incubated overnight by microbroth-dilution method. Format: functional. An outline of the steps:
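Broth microdilution on luciferase-tagged M. tuberculosis H37Rv in 7H9 medium without Tween or kanamycin, using DMSO-dissolved compounds at 64–1 μg/mL (doubling) and incubating overnight at 37 °C. 5 μL from the MIC wells went into 195 μL fresh medium and was incubated overnight at 37 °C. Dilutions were also plated. MBC was taken as at least a 3-log drop from the initial inoculum.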

A further assay concerns Plasmodium falciparum. Description: Antiplasmodial activity against chloroquine-resistant Plasmodium falciparum FcB1/Columbia infected in erythrocytes assessed as inhibition of parasite growth after 48 hrs by 3H-hypoxanthine incorporation assay. It is filed as functional, organism-based.
Assay [7] has as its system Escherichia coli. Description: Antibacterial activity against Escherichia coli after 24 hrs by broth macrodilution method. It is filed as functional.
The subject of assay [8] is Mycobacterium tuberculosis. Description: Antibacterial activity against Mycobacterium tuberculosis H37Ra after 7 days by resazurin dye based fluorescence assay. It is filed as functional. The settings on record: 168 h.
The test system of assay [9] is Escherichia coli. Put plainly: Antibacterial activity against Escherichia coli ATCC 25922 after 16 hrs by resazurin dye based fluorescence assay. To be noted: ATCC 25922, 16 h. Format: functional.
The subject of assay [10] is Staphylococcus aureus. Put plainly: Antibacterial activity against Staphylococcus aureus ATCC 25923 after 16 hrs by resazurin dye based fluorescence assay. It is filed as functional. To be noted: ATCC 25923, 16 h.

≈ marks a conversion by molar mass, not a printed value. Calls of active or inactive are those of the source. The calls are words filed in the database; no cut-off is given here.

Consider `CO[C@H]1/C=C/O[C@@]2(C)Oc3c(C)c(O)c4c(O)c(c(/C=N/N5CCN(C)CC5)c(O)c4c3C2=O)NC(=O)/C(C)=C\C=C\[C@H](C)[C@H](O)[C@@H](C)[C@@H](O)[C@@H](C)[C@H](OC(C)=O)[C@@H]1C` [RIFAMPIN], for which the MIC in [1] came to 0.161 µg/mL; in the assay with Escherichia coli [3] it was 8 µg/mL; in the assay with Staphylococcus aureus [5] it was 0.004 µg/mL. Besides, the MBC against Escherichia coli [2] is 8 µg/mL; against Staphylococcus aureus [4] it was 0.008 µg/mL; in assay [6], 0.161 µg/mL.

In the case of `N=C(N)NCCCCC1NCCc2c1n(O)c1cc(Br)ccc21` (configuration not stated), the MIC worked out at 106 µM in assay [1], 106 µM against Escherichia coli [3] and 53 µM with Staphylococcus aureus [5]. Further, the MBC with Escherichia coli [2] was 106 µM; against Staphylococcus aureus [4], 53 µM; in [6], 106 µM. The half-maximal inhibitory concentration (IC50) in the assay on Plasmodium falciparum is 3.8 µM.

For the compound `C=CCCC#CC#CCCCCCCC[C@@H](CNC(=O)c1ccccc1)OC(=O)c1ccccc1`, the outcome (in assay [1]; in the assay with Escherichia coli [3]; in the assay on Staphylococcus aureus [5]) was inactive.

Consider `C=CCCCCCC/C=C\C[C@H](O)[C@H](C)N`, for which 196 µM (≈ 44.2 µg/mL) was the least that counted as inhibitory in the assay with Escherichia coli [7] (MIC).

Regarding `C=CCCC#CC#CCCCCCCC[C@H](O)CN`, the MIC in assay [1] was 85 µM; against Escherichia coli [3], 170 µM; with Staphylococcus aureus [5] it was 85 µM. The MBC in the assay with Escherichia coli [2] is > 128 µg/mL; against Staphylococcus aureus [4], 32 µg/mL; in assay [6], 64 µg/mL.

As for `CCCCC/C=C\C/C=C\CC/C=C/C[C@H](O)[C@H](C)N`, the MIC in the assay with Escherichia coli [7] came to 360 µM (≈ 101 µg/mL).

As for `CCCCCCCCCCC[C@H](O)[C@H](C)N`, the MIC (in [8]; against Escherichia coli [9]; against Staphylococcus aureus [10]) was 33 µM (≈ 7.57 µg/mL) each time.
